ChEMBL document CHEMBL1765085, “Cytotoxic and apoptosis-inducing activities of triterpene acids from Poria cocos” (J Nat Prod, 2011)
Activity calls are given as the source filed them. No cut-off for these calls is given here.

Columns and labels:
DU-145 = experiment: Cytotoxicity in human DU145 cells assessed as cell viability after 48 hrs by MTT assay; type: functional, cell-based; settings: DU-145, 48 h
How it was run: (§1)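 Growth conditions: RPMI 1640 for HL60, CRL1579, NIH:OVCAR-3, SK-BR-3, DU145 and PANC-1; D-MEM for A549; MEM for WI-38; all with 10% FBS and antibiotics, 37 °C, 5% CO2. Seeded at 3 × 10^3 cells/well (OVCAR-3 1 × 10^4), then treated 48 h with 10^-4 to 10^-6 M. MTT for 3 h, formazan dissolved in 0.04 M HCl/2-propanol, A570/630. IC50 (50% growth inhibition) from triplicates.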

A549 [1] = experiment: Induction of mitochondrial signal transduction pathway-mediated apoptosis in human A549 cells assessed as increase in Bax level at 30 uM after 24 to 48 hrs by Western blot analysis; type: functional, cell-based
How it was run: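 A549 cells (1.5 × 10^5) were pre-incubated 24 h, then given 30 μM for 24 or 48 h. Whole-cell lysates were run on 15% SDS-PAGE, transferred to PVDF and probed overnight at 4 °C for Bax, Bcl-2 and β-actin. The Bcl-2 band was quantified by densitometry relative to untreated cells, n = 3.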

HL-60 [2] = experiment: Cell cycle arrest in human HL60 cells assessed as accumulation at G2/M phase at 30 uM after 48 hrs by flow cytometry (reference value: 6.0%); type: functional
How it was run: (§2)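 Cells seeded at 1 × 10^5 per sample for HL60 and 1.5 × 10^5 for A549, then exposed to 30 μM for 0, 24 or 48 h. After a PBS wash, DNA was stained with Nim-DAPI for 10 min at room temperature. Phase distribution was read by flow cytometry, with the sub-G1 (fragmented DNA) fraction taken as the apoptosis index. Values are means of three experiments.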

HL-60 [3] = experiment: Induction of apoptosis in human HL60 cells assessed as late apoptotic cells at 30 uM after 24 hrs by AnnexinV/propidium iodide staining (Rvb =3.3%); type: functional
HL-60 [4] = experiment: Induction of apoptosis in human HL60 cells assessed as necrotic cells at 30 uM after 24 hrs by AnnexinV/propidium iodide staining (Rvb =2.3%); type: functional
A549 [5] = experiment: Cell cycle arrest in human A549 cells assessed as accumulation at Go/G1 phase at 30 uM after 24 hrs by flow cytometry (reference value: 64.3%); type: functional; how it was run: as §2
HL-60 [6] = experiment: Induction of apoptosis in human HL60 cells assessed as early apoptotic cells at 30 uM after 48 hrs by AnnexinV/propidium iodide staining (Rvb =7.6%)
A549 [7] = experiment: Cell cycle arrest in human A549 cells assessed as accumulation at sub-G1 phase at 30 uM after 48 hrs by flow cytometry (reference value: 3.1%); type: functional; how it was run: as §2
HL-60 [8] = experiment: Cell cycle arrest in human HL60 cells assessed as accumulation at Go/G1 phase at 30 uM after 24 hrs by flow cytometry (reference value: 51.4%); type: functional; how it was run: as §2
HL-60 [9] = experiment: Induction of mitochondrial signal transduction pathway-mediated apoptosis in human HL60 cells assessed as increase in cleaved caspase-9 level at 30 uM after 8 hrs by Western blot analysis; type: functional, cell-based
How it was run: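 HL60 cells (1 × 10^6) pre-incubated 24 h, then exposed to 30 μM final for 8 h. Whole-cell lysates in extraction buffer, resolved on 15% SDS-PAGE, blotted to PVDF, probed overnight at 4 °C with anti-caspase-8 or anti-caspase-9 primary antibodies, β-actin as loading reference. Procaspase loss and cleaved caspase bands read.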

A549 [10] = experiment: Induction of apoptosis in human A549 cells assessed as early apoptotic cells at 30 uM after 48 hrs by AnnexinV/propidium iodide staining (Rvb =4.3%); type: functional
HL-60 [11] = experiment: Induction of apoptosis in human HL60 cells assessed as late apoptotic cells at 30 uM after 48 hrs by AnnexinV/propidium iodide staining (Rvb =3.3%); type: functional
A549 [12] = experiment: Cell cycle arrest in human A549 cells assessed as accumulation at S phase at 30 uM after 48 hrs by flow cytometry (reference value: 27.7%); type: functional; how it was run: as §2
A549 [13] = experiment: Induction of apoptosis in human A549 cells assessed as viable cells at 30 uM after 24 hrs by AnnexinV/propidium iodide staining (Rvb =91.2%); type: functional; settings: A549, 24 h, read-out: Activity
HL-60 [14] = experiment: Induction of mitochondrial signal transduction pathway-mediated apoptosis in human HL60 cells assessed as decrease in Bcl-2 level at 30 uM after 8 to 24 hrs by Western blot analysis; settings: TDE = time-dependent effect
A549 [15] = experiment: Induction of mitochondrial signal transduction pathway-mediated apoptosis in human A549 cells assessed as increase in cleaved caspase-9 level at 30 uM after 24 to 48 hrs by Western blot analysis
HL-60 [16] = experiment: Induction of apoptosis in human HL60 cells assessed as viable cells at 30 uM after 48 hrs by AnnexinV/propidium iodide staining (Rvb =85.6%); type: functional; settings: HL-60, 48 h, read-out: Activity
WI-38 = experiment: Cytotoxicity against human WI38 cells assessed as cell viability after 48 hrs by MTT assay; type: cell-based; settings: WI-38, 48 h; how it was run: as §1
[17] = Cytotoxicity in human AZ-521 cells assessed as cell viability after 48 hrs by MTT assay; type: functional, cell-based; settings: AZ-521, 48 h
[18] = Cytotoxicity in human CRL1579 cells assessed as cell viability after 48 hrs by MTT assay; type: functional, cell-based; how it was run: as §1
HL-60 [19] = experiment: Induction of apoptosis in human HL60 cells assessed as early apoptotic cells at 30 uM after 24 hrs by AnnexinV/propidium iodide staining (Rvb =7.6%)
HL-60 [20] = experiment: Cell cycle arrest in human HL60 cells assessed as accumulation at sub-G1 phase at 30 uM after 48 hrs by flow cytometry (reference value: 3.0%); type: functional; how it was run: as §2
A549 [21] = experiment: Cell cycle arrest in human A549 cells assessed as accumulation at G2/M phase at 30 uM after 24 hrs by flow cytometry (reference value: 4.9%); type: functional; how it was run: as §2
A549 [22] = experiment: Cell cycle arrest in human A549 cells assessed as accumulation at Go/G1 phase at 30 uM after 48 hrs by flow cytometry (reference value: 64.3%); type: functional; how it was run: as §2
HL-60 [23] = experiment: Cell cycle arrest in human HL60 cells assessed as accumulation at S phase at 30 uM after 48 hrs by flow cytometry (reference value: 42.6%); type: functional; how it was run: as §2
HL-60 [24] = experiment: Induction of apoptosis in human HL60 cells assessed as necrotic cells at 30 uM after 48 hrs by AnnexinV/propidium iodide staining (Rvb =2.3%); type: functional
A549 [25] = experiment: Induction of apoptosis in human A549 cells assessed as necrotic cells at 30 uM after 24 hrs by AnnexinV/propidium iodide staining (Rvb =3.4%); type: functional
HL-60 [26] = experiment: Cell cycle arrest in human HL60 cells assessed as accumulation at G2/M phase at 30 uM after 24 hrs by flow cytometry (reference value: 6.0%); type: functional; how it was run: as §2
SK-BR-3 = experiment: Cytotoxicity in human SK-BR-3 cells assessed as cell viability after 48 hrs by MTT assay; type: functional, cell-based; settings: SK-BR-3, 48 h; how it was run: as §1

With `C=C(CC[C@@H](CO)[C@H]1[C@H](O)C[C@@]2(C)C3=CC[C@@H](C(=C)C)[C@](C)(CCCO)C3=CC[C@]12C)C(C)C` [PORICOTRIOL A] the IC50 (DU-145) was 14.5 µM, the Activity (A549 [1]) was “inactive” and the Activity (HL-60 [2]) was 10.9%. The Activity (HL-60 [3]) was 14%, the Activity (HL-60 [4]) was 3.2% and the Activity (A549 [5]) was 77.2%. The Activity (HL-60 [6]) was 52.5%, the Activity (A549 [7]) was 17.4% and the Activity (HL-60 [8]) was 62.3%. The Activity (HL-60 [9]) was “Active”, the Activity (A549 [10]) was 24.1% and the Activity (HL-60 [11]) was 30.4%. The Activity (A549 [12]) was 6%, the viability at 30 µM (A549 [13]) was 89.2% and the Activity (HL-60 [14]) was “tde”. For the same compound, the Activity (A549 [15]) was “inactive”, the viability at 30 µM (HL-60 [16]) was 14.7% and the IC50 (WI-38) was 55.7 µM. It also gave an IC50 [17] of 1.4 µM, an IC50 [18] of 5.5 µM and an Activity (HL-60 [19]) of 48.1%. For the same compound, the Activity (HL-60 [20]) was 38.7%, the Activity (A549 [21]) was 7.5% and the Activity (A549 [22]) was 73%. The Activity (HL-60 [23]) was 30.5%, the Activity (HL-60 [24]) was 2.5% and the Activity (A549 [25]) was 4.3%. The Activity (HL-60 [26]) was 8.8% and the IC50 (SK-BR-3) was 1.2 µM.
